From PubChem BioAssay
KCNK9 inh: blocks the human KCNK9 two-pore domain potassium channel; Q9NPC2; HEK293 KCNK9, FluxOR thallium flux fluorescence; stronger effect = lower value; B-score at 10 µM; 310,000 tested, 1.2% active; AID 488922;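 active = ratio B-score over 3 SD below the library mean, with starting fluorescence within 5 SD of its mean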;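 note: negative B-score means less thallium flux so channel inhibition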
hERG rescue: shields human hERG channel from block by proarrhythmic agents. AID 1511. Q12809. activation (rescue from dofetilide block), less the hit threshold, % at 10 µM. CHO-hERG, FluxOR thallium flux, dofetilide IC70 present. 310,000 tested, 0.51% active;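 active = activation above the mean of controls blocked by dofetilide plus 5 SD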;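 note: thallium influx through hERG after potassium depolarization seen as dye fluorescence rise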
KCNK3 block: human KCNK3 channel inhibition, primary screen; O14649; 340,000 tested, 0.84% active; AID 602410; B-score at 10 µM; CHO-KCNK3 thallium flux, FluxOR fluorescence; stronger effect = lower value;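 active = B-score under library mean minus 4 SD, starting fluorescence ratio at most library mean plus 5 SD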;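 note: more negative B-score means stronger inhibition of thallium flux through KCNK3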
KCNQ1 block: blocks the human KCNQ1 potassium channel; P51787; CHO-K1 KCNQ1, FluxOR thallium flux fluorescence; stronger effect = higher value; AID 2642; B-score at 10 µM; 310,000 tested, 1.3% active;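 active = compounds whose thallium flux B-score, printed positive for inhibition, exceeds three library SD while starting fluorescence stays within three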;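 note: channel opened by potassium depolarization with thallium stimulus after 20 min compound exposure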
Target sequence (P51787 whole entry, looked up): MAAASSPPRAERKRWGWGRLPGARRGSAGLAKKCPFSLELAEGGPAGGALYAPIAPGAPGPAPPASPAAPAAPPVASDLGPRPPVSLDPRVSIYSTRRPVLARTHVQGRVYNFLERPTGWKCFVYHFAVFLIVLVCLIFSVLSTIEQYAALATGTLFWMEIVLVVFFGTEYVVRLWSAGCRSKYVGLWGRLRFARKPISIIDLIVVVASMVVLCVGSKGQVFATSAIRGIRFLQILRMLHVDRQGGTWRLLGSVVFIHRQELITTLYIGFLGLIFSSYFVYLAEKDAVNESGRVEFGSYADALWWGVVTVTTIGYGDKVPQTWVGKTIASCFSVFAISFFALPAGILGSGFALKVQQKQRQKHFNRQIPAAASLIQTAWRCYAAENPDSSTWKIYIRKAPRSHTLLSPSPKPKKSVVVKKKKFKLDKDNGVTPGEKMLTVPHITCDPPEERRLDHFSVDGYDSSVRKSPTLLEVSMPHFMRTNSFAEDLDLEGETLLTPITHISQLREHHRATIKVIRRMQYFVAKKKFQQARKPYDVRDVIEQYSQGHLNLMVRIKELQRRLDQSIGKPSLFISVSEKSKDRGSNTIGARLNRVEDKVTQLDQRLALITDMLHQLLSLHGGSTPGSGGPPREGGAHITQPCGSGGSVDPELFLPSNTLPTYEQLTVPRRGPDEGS
Kir21 block: blocks the mouse Kir2.1 inward-rectifier potassium channel | 310,000 tested, 0.85% active | HEK293-Kir2.1, FluxOR thallium flux fluorescence; stronger effect = lower value | B-score at 10 µM | P35561;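 active = fluorescence ratio B-score at or below minus 3 SD of library scores, with starting-brightness B-score within 2 SD, cut at about -4.2 in these data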;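 note: channel flux triggered by added potassium and thallium sulfate stimulus; B-score of peak minus minimum fluorescence over baseline after thallium stimulus; more negative B-score means stronger Kir2.1 block with less thallium influx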
KCNQ1 act: potentiates or activates the human KCNQ1 potassium channel; P51787; CHO-K1 KCNQ1, thallium flux FluxOR fluorescence; stronger effect = higher value; B-score at 10 µM; 310,000 tested, 0.35% active; AID 2648;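 active = fluorescence ratio B-score, a plate-corrected score, at least three library SD, with initial intensity B-score within 5 SD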
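Material: CHO-K1 cells stably expressing KCNQ1. Medium: assay buffer for compound exposure, DMSO matched across wells. Reagent: K+/Tl+ depolarizing stimulus. Compound dosing: single-concentration screen. Times: 37 °C overnight plating, 90-min dark dye load, 20-min compound pretreatment. Technique: FluxOR Tl+ flux fluorescence.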
KCNK9 block conf: confirmation of human KCNK9 potassium channel inhibitors | shares compounds with KCNK9 inh | HEK293 KCNK9 cells, FluxOR thallium flux fluorescence | inhibition, % at 10 µM | 4,900 tested, 43% active | AID 492992;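 active = thallium signal inhibited by more than 5 SD of the compound-free buffer control wells, on both duplicate plates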;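 note: 0% = assay buffer control wells without compound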
Kir2-1 spec: tests whether KCNK9 modulators also affect mouse Kir2.1 | 4,900 tested, 4% active | shares compounds with KCNK9 inh | inhibition, % at 10 µM | AID 492993 | Kir2.1 cells, FluxOR thallium flux fluorescence;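 active = thallium signal drop more than 5 SD beyond the mean of the no-compound control wells, seen in both duplicate plates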;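 note: signal is fluorescence rise after thallium addition divided by baseline fluorescence; plate controls were assay buffer only for no effect and full block by chlorpromazine control for full effect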
KCNK9 uninduced: second counter-screen for KCNK9 modulators: effect in non-induced cells; inhibition, % at 10 µM; shares compounds with KCNK9 inh; AID 492997; 4,900 tested, 40% active; non-induced KCNK9-HEK293, FluxOR thallium flux;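 active = thallium signal drop beyond 5 SD of the untreated control mean, on both duplicate plates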;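 note: plate controls were buffer only IC0 wells for no effect and SID17386958 at its maximal inhibitory level for full effect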
KCNK3 confirm: human KCNK3 channel inhibition, confirmation assay. shares compounds with KCNK3 block. CHO-KCNK3 thallium flux, FluxOR fluorescence; 0% buffer, 100% carvedilol maximal block. ratio percent of control, % at 10 µM. 2,400 tested, 99% active. AID 651638;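 active = ratio percent of control, averaged over triplicates, above buffer control mean plus 5 SD, cut at about 64% in these data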;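 note: ratio is the fluorescence rise from min to max over baseline after thallium stimulus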
KCNK3 noninduced: activity in cells without induced KCNK3 expression | shares compounds with KCNK3 block | non-induced KCNK3 parental cells, FluxOR thallium flux; stronger effect = lower value | thallium flux ratio (lower = more inhibition) at 10 µM | 2,400 tested, 40% active;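 active = thallium flux ratio, averaged over three wells, more than 5 SD below the buffer control mean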;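 note: host cells are CHO cells without KCNK3 induction; ratio is peak minus trough fluorescence over baseline then normalized to buffer controls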
Starred values were filed as active, the others as inactive; i = inactive; . = no result given; ! = not confirmed by another sample. A selection: hits, their analogues and other compounds. The true share with any hit is near 3.7%.

SMILES	KCNK9 inh	hERG rescue	KCNK3 block	KCNQ1 block	Kir21 block	KCNQ1 act	KCNK9 block conf	Kir2-1 spec	KCNK9 uninduced	KCNK3 confirm	KCNK3 noninduced
CCC(NC(=O)Nc1cc(C)on1)(C(F)(F)F)C(F)(F)F	i	-8	i	i	-1.1	i	.	.	.	.	.
O=C(c1ccc(COc2ccccc2Cl)o1)N1CCN(Cc2ccc3c(c2)OCO3)CC1	-12*	-12	-11*!	i	-0.63	i	47%*	i	25%*	123*	i
Cc1cc(C=O)c(C)n1-c1ccc(NC2CCCC2)c([N+](=O)[O-])c1	-17*	-9	-9.1*	6*	0.74	i	60%*	i	37%*	122*	i
COc1cc(NC(=O)C2CCC(CNS(=O)(=O)c3csc(C(N)=O)c3)CC2)cc(OC)c1 (configuration not stated)	i	-8	i	i	0.78	i	.	.	.	.	.
COCCNC(C(=O)Nc1cc(Cl)cc(Cl)c1)c1ccccc1 (configuration not stated)	-12*	-10	-9.2*	i	0.59	i	44%*	i	40%*	103*	i
CCOC(=O)CSc1nc(N)c(C#N)c(-c2cccs2)c1C#N	i	-2	i	i	1.4	i	.	.	.	.	.
CC1Cc2ccccc2N1C(=O)C1CCCN(S(=O)(=O)c2cccc3nsnc23)C1 (configuration not stated)	i	-10	i	i	1.5	i	i	i	i	.	.
Cc1cc(C)c(S(=O)(=O)N2CCN(C(=O)N(C)C)CC2)c(C)c1	i	-15	i	i	2.2	i	.	.	.	.	.
Cc1ccc(S(=O)(=O)N(C)C)cc1NC(=O)c1cc(C(C)(C)C)nn1Cc1ccccc1	-16*	-5	-12*	i	-0.96	i	40%*	i	33%*	128*	0.14*
C/C(=N/Oc1nc(C)cc(C)n1)c1ccc(Cl)cc1Cl	i	-4	i	i	1.6	i	.	.	.	.	.
COC(=O)c1c(C(=O)OC)c(-c2ccc(Cl)c(Cl)c2)n2c1CCC2	-8.2*	-6	i	i	0.01	i	32%*	i	32%*	92*	i
BrC(/C=N/N1CCN(Cc2ccccc2)CC1)=C/c1ccccc1	i	-11	i	i	2.1	i	i	i	i	.	.
COc1cccc(CC2(CO)CCCN(Cc3ccc(OC)c(C)c3OC)C2)c1 (configuration not stated)	i	-14	i	i	-0.9	i	i	i	i	.	.
CCOc1ccccc1-c1nc2c(s1)CCc1onc(-c3ccc(OC)cc3)c1-2	i	-2	i	i	-0.57	i	.	.	.	.	.
COc1ccc(NC(=O)CN2CCN(C(C)=O)CC2)cc1S(=O)(=O)N1CCOCC1	.	.	i	.	.	.	.	.	.	.	.
CCNC(=O)CNC(=O)c1nn(Cc2ccccc2)c(=O)c2ccccc12	-10*	2	-13*	i	-0.27	i	60%*	i	24%*	102*	i
Clc1ccc(-n2cccc2CN2CCc3c([nH]c4ccccc34)C2c2ccccn2)nc1 (configuration not stated)	-8.5*	-25	-10*	i	-0.48	i	38%*	i	25%*	125*	0.14*
Cc1cccc(C(C)C)c1-n1nnnc1-c1ccccc1	-12*	-12	-10*	i	0.15	i	53%*	i	40%*	117*	i
CC(=O)N(CCC(c1ccccc1)c1ccco1)Cc1cccs1 (configuration not stated)	-12*	-15	-10*	i	-8.8*	i	56%*	i	30%*	94*	i
N/C(Cc1ccc([N+](=O)[O-])cc1)=N\OC(=O)C(c1ccccc1)c1ccccc1	-10*	-5	-9.6*	i	0.87	i	34%*	i	40%*	126*	i
COc1ccc2c(c1)C(=NNc1ccc(C(=O)O)cc1)c1cc(OC)ccc1-2	i	-8	i	i	1.8	i	i	i	i	.	.
Cc1nc(N2CCOCC2)c2c(C)c(C(=O)Nc3ccccc3Cl)sc2n1	i	-12	i	i	-0.67	i	.	.	.	.	.
CC1CCC(C(C)C)C(OC(=O)Cn2c(-c3ccc(F)cc3)[n+](C)c3ccccc32)C1 (configuration not stated)	.	.	i	.	.	.	.	.	.	.	.
CC(OC(=O)c1ccc(O)cc1)C(=O)Nc1cc(C(F)(F)F)ccc1Cl (configuration not stated)	-11*	-21	-9.8*	6*	0.46	i	i	i	48%*	139*	0.12*
CCCCCCCCn1c2c(c(=N)c3ccccc31)CCC2	-16*	-27	i	11*	-15*	i	51%*	83%*	i	140*	0.14*
SMILES	KCNK9 inh	hERG rescue	KCNK3 block	KCNQ1 block	Kir21 block	KCNQ1 act	KCNK9 block conf	Kir2-1 spec	KCNK9 uninduced	KCNK3 confirm	KCNK3 noninduced
COC(=O)C1=C(C)N=C2SC(C)C(=O)N2C1c1cccc(F)c1 (configuration not stated)	-13*	-7	-12*	i	-1.9	i	74%*	i	50%*	102*	i
CC1Sc2ccc(S(=O)(=O)CCC(=O)N3CCc4ccccc43)cc2NC1=O (configuration not stated)	i	-3	i	i	0.92	i	.	.	.	.	.
CCn1c(SCc2ccc(OC)c(F)c2)nc2ccccc2c1=O	-20*	-3	-12*	i	1.8	i	78%*	i	46%*	107*	i
CCc1ccc(NC(=O)Cn2nc(C(=O)O)c3ccccc3c2=O)cc1	i	-5	i	i	-1.4	i	.	.	.	.	.
C/C(=N\Nc1nc(C(C)(C)C)cs1)c1ccccc1	i	-6	i	i	-0.89	i	i	i	i	.	.
c1ccc(N2CCN(c3ncnc4sc5c(c34)CCC5)CC2)cc1	-15*	-6	i	i	-0.27	i	46%*	i	44%*	119*	0.15*
CCCN(CCC)C(=O)Cn1c(=O)c2ccccc2n2c(=S)sc(-c3ccccc3C)c12	i	-1	i	i	0.55	i	i	i	i	.	.
